We go through 14 molecules from ChEMBL document CHEMBL1139435, “Beta-oxygenated analogues of the 5-HT2A serotonin receptor agonist 1-(4-bromo-2,5-dimethoxyphenyl)-2-aminopropane” (J Med Chem, 2004).

A word on the Ki: it is the equilibrium dissociation constant of an inhibitor or competing ligand from its target. As usually defined, the EC50 is the concentration that produces a half-maximal response.

Test [1] concerns the target 5-hydroxytryptamine receptor 2A (Rattus norvegicus) (UniProt P14842). As to the kind of experiment: Efficacy as 5-HT2A receptor-mediated intracellular calcium [Ca2+] mobilization in rat A7r5 cells. It is filed as functional, cell-based. The gist of the method:
(§1)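 Rat A7r5 vascular smooth muscle cells grown in DMEM/10% FBS, seeded at 20 000 cells/well, cultured 2 days. Loaded with calcium dye in HBSS/20 mM HEPES/2.5 mM probenecid pH 7.4 for 1 h at 23 °C. Response is peak minus basal fluorescence, expressed as % of maximal 5-HT response.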
In general terms: Calcium flux is commonly read through the fluorescence of an indicator in the cells.

For test [2], the target named is T1, 5-hydroxytryptamine receptor 2A (Rattus norvegicus, UniProt P14842). In words: Binding affinity for 5-HT2A serotonin receptor. The essentials: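 Incubated 1 h at 23 °C. Nonspecific binding defined with methiothepin (10 µM final). Ended by vacuum filtration over GF/B filters presoaked in 0.3% polyethyleneimine, washed with ice-cold buffer. Bound counts read by scintillation. IC50 for displacing labelled DOI binding.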

In test [3] the target is T1, 5-hydroxytryptamine receptor 2A. In words: Serotonin 5-HT2A receptor-mediated intracellular calcium [Ca2+] mobilization in rat A7r5 cells. It is filed as functional, cell-based. The essentials:
as §1

Test [4] has as its system Monkey. As to the kind of experiment: Percent reduction of intraocular pressure after 1 hour following topical ocular administration to normal eye conscious cynomolgus monkeys. It is filed as functional, Cercopithecidae. The gist of the method:
(§2)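 Conscious cynomolgus monkeys dosed topically in the eye with 300 µg in phosphate-buffered saline, pH 7.4. Vehicle was given to test eyes of five or six further animals. IOP measured at baseline and at 1, 3 and 6 h. Values are % reduction from baseline.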

Test [5] concerns Monkey. As to the kind of experiment: Percent reduction of intraocular pressure after 3 hours following topical ocular administration to normal eye conscious cynomolgus monkeys. It is filed as functional, Cercopithecidae. The essentials:
as §2

Test [6] deals with Monkey. As to the kind of experiment: Percent reduction of intraocular pressure after 6 hours following topical ocular administration to normal eye conscious cynomolgus monkeys. It is filed as functional, Cercopithecidae. The essentials: as §2

T1 sequence (P14842 whole entry): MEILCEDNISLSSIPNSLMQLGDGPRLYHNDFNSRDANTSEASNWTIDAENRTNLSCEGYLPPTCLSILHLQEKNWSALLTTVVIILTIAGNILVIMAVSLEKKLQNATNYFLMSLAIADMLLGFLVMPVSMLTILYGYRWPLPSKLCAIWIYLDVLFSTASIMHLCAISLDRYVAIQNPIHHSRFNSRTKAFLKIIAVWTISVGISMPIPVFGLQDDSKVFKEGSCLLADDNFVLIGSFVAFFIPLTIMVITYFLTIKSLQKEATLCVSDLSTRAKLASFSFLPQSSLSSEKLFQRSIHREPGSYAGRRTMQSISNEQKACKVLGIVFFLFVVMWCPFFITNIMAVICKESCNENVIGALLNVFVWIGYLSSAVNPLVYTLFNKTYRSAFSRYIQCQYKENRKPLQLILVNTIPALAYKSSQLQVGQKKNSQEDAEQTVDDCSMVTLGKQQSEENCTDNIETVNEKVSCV
Chain of 5-hydroxytryptamine receptor 2A (Rattus norvegicus) (P14842 whole entry): as above

In the case of `COc1cc(C(CN)OC)c(OC)cc1Br` (stereo not given), the Efficacy in test [1] was determined as 63%. This molecule gave a Ki in test [2] of 2 nM. In addition, in test [3], the EC50 came out at 120 nM.

For `COc1cc(C[C@@H](C)N)c(OC)cc1I`, the Reduction in test [4] amounted to 15.2%; in test [5], 31%; in test [6], 34.4%.

Turning to `COc1cc([C@@H](O)[C@H](C)N)c(OC)cc1Br`, in test [1], the Efficacy was 22%. In addition, the affinity in test [2], expressed as Ki, was 1.1 nM. Further, the EC50 in test [3] was 840 nM.

Turning to `COc1cc([C@H](O)[C@@H](C)N)c(OC)cc1Br`, in test [1], the Efficacy turned out to be 20%. In test [2], this molecule displayed a Ki of 9.2 nM.

As to `COc1cc(C2CNCCO2)c(OC)cc1Br` (stereo not given), in test [1], the Efficacy worked out at 4%. This molecule also returned a Ki in test [2] of 20.6 nM.

For `COc1cc([C@@H](O)[C@@H](C)N)c(OC)cc1Br`, the Efficacy in test [1] was 50%. The molecule further had an inhibition constant Ki in test [2] of 0.5 nM. The EC50 in test [3] stood at 100 nM. Moreover, the Reduction in test [4] came out at 10.7%; in test [5] it was 19%; in test [6] it was 22.1%.

For `CC[C@H](N)[C@H](O)c1cc(OC)c(Br)cc1OC`, in test [1], the Efficacy came out at 5%. The molecule further registered an inhibition constant (Ki) in test [2] of 20.3 nM.

With `COc1cc([C@H](OC)[C@H](C)N)c(OC)cc1Br`, the Efficacy in test [1] was determined as 31%. The molecule also returned an inhibition constant Ki in test [2] of 6 nM. The EC50 in test [3] came out at 1410 nM.

Consider `COc1ccc(OC)c(C[C@@H](C)N)c1`, for which the Efficacy in test [1] is 34%. The Ki in test [2] is 9.2 nM. Besides, in test [3], the EC50 came to 740 nM.

With `CCC(N)Cc1cc(OC)c(Br)cc1OC` (stereo not given), in test [1], the Efficacy came out at 15%. The same molecule had a Ki in test [2] of 7.6 nM.

`COc1cc([C@@H](OC)[C@@H](C)N)c(OC)cc1Br`: the Efficacy in test [1] came out at 93%. This molecule yielded a Ki in test [2] of 0.3 nM. The concentration for a half-maximal effect (EC50) in test [3] came to 130 nM. Further, the Reduction in test [4] was 19%; in test [5], 27.5%; in test [6] it was 25.5%.

`COc1cc(C(O)CN)c(OC)cc1Br` (stereo not given): the Efficacy in test [1] amounted to 8%. For the same molecule, affinity in test [2] was put at a Ki of 2.1 nM.

Turning to `COc1cc([C@H](O)[C@H](C)N)c(OC)cc1Br`, the Efficacy in test [1] was found to be 16%. Further, the Ki in test [2] was found to be 10 nM.

As to `COc1cc(CC(C)N)c(OC)cc1Br` (stereo not given), the Efficacy in test [1] came out at 38%.
